From ChEMBL document CHEMBL2375290, “Nonclassical antifolates, part 3: synthesis, biological evaluation and molecular modeling study of some new 2-heteroarylthio-quinazolin-4-ones” (Eur J Med Chem, 2013)
Converted amounts (≈) assume the structure as drawn.

Legend:
[1] = tested on: NCI-H23; experiment: Cytotoxicity against human NCI-H23 cells at 10 uM after 48 hrs by coulter counter analysis; type: functional; conditions: NCI-H23, 48 h, read-out: GI
[2] = tested on: SF-295; experiment: Cytotoxicity against human SF295 cells at 10 uM after 48 hrs by coulter counter analysis; type: functional; conditions: SF-295, 48 h, read-out: GI
[3] = tested on: SNB-75; experiment: Cytotoxicity against human SNB75 cells at 10 uM after 48 hrs by coulter counter analysis; type: functional; conditions: SNB-75, 48 h, read-out: GI
[4] = tested on: SN12C; experiment: Cytotoxicity against human SN12C cells at 10 uM after 48 hrs by coulter counter analysis; type: functional; conditions: read-out: GI
[5] = tested on: Micrococcus luteus; experiment: Antimicrobial activity against Micrococcus luteus at 200 ug after 24 hrs by agar disc diffusion method; type: functional; conditions: read-out: DIZ
[6] = tested on: RPMI-8226; experiment: Cytotoxicity against human RPMI8226 cells at 10 uM after 48 hrs by coulter counter analysis; type: functional; conditions: RPMI-8226, 48 h, read-out: GI
[7] = tested on: LOX IMVI; experiment: Cytotoxicity against human LOXIMVI cells at 10 uM after 48 hrs by coulter counter analysis; type: functional; conditions: read-out: GI
[8] = tested on: CAKI-1; experiment: Cytotoxicity against human Caki1 cells at 10 uM after 48 hrs by coulter counter analysis; type: functional; conditions: CAKI-1, 48 h, read-out: GI
[9] = tested on: Malme-3M; experiment: Cytotoxicity against human MALME-3M cells at 10 uM after 48 hrs by coulter counter analysis; type: functional; conditions: read-out: GI
[10] = target: T1, Dihydrofolate reductase (Bos taurus, UniProt P00376); experiment: Inhibition of bovine DHFR after 2 mins by spectrophotometry
T1 sequence (P00376 whole entry): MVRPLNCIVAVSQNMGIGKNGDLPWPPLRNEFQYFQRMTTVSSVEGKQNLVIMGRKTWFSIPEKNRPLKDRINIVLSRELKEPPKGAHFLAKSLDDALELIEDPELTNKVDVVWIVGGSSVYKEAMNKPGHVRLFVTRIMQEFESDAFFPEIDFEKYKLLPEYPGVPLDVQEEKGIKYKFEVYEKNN

[11] = tested on: MOLT-4; experiment: Cytotoxicity against human MOLT4 cells at 10 uM after 48 hrs by coulter counter analysis; type: functional; conditions: MOLT-4, 48 h, read-out: GI
[12] = tested on: MDA-MB-435; experiment: Cytotoxicity against human MDA-MB-435 cells at 10 uM after 48 hrs by coulter counter analysis; type: functional; conditions: MDA-MB-435, 48 h, read-out: GI
[13] = tested on: MDA-MB-231; experiment: Cytotoxicity against human MDA-MB-231 cells at 10 uM after 48 hrs by coulter counter analysis; type: functional; conditions: MDA-MB-231, 48 h, read-out: GI
[14] = tested on: SR; experiment: Cytotoxicity against human SR cells at 10 uM after 48 hrs by coulter counter analysis; type: functional; conditions: read-out: GI
[15] = tested on: A549; experiment: Cytotoxicity against human A549/ATCC cells at 10 uM after 48 hrs by coulter counter analysis; type: functional; conditions: A549, 48 h, read-out: GI
[16] = tested on: A498; experiment: Cytotoxicity against human A498 cells at 10 uM after 48 hrs by coulter counter analysis; type: functional; conditions: A498, 48 h, read-out: GI
[17] = tested on: CCRF-CEM; experiment: Cytotoxicity against human CCRF-CEM cells at 10 uM after 48 hrs by coulter counter analysis; type: functional; conditions: read-out: GI
[18] = tested on: PC-3; experiment: Cytotoxicity against human PC3 cells at 10 uM after 48 hrs by coulter counter analysis; type: functional; conditions: PC-3, 48 h, read-out: GI
[19] = tested on: MCF7; experiment: Cytotoxicity against human MCF7 cells at 10 uM after 48 hrs by coulter counter analysis; type: functional; conditions: MCF7, 48 h, read-out: GI
[20] = tested on: HL-60(TB); experiment: Cytotoxicity against human HL-60(TB) cells at 10 uM after 48 hrs by coulter counter analysis; type: functional; conditions: HL-60, 48 h, read-out: GI
[21] = Cytotoxicity against human NCI-ADR-RES cells at 10 uM after 48 hrs by coulter counter analysis; type: functional; conditions: read-out: GI
[22] = tested on: SNB-19; experiment: Cytotoxicity against human SNB19 cells at 10 uM after 48 hrs by coulter counter analysis; type: functional; conditions: SNB-19, 48 h, read-out: GI
[23] = tested on: Bacillus subtilis; experiment: Antimicrobial activity against Bacillus subtilis at 200 ug after 24 hrs by agar disc diffusion method; type: functional; conditions: read-out: DIZ
[24] = tested on: NCI-H226; experiment: Cytotoxicity against human NCI-H226 cells at 10 uM after 48 hrs by coulter counter analysis; type: functional; conditions: NCI-H226, 48 h, read-out: GI
[25] = tested on: Pseudomonas aeruginosa; experiment: Antimicrobial activity against Pseudomonas aeruginosa at 200 ug after 24 hrs by agar disc diffusion method; type: functional; conditions: read-out: DIZ
[26] = tested on: Staphylococcus aureus; experiment: Antimicrobial activity against Staphylococcus aureus at 200 ug after 24 hrs by agar disc diffusion method; type: functional; conditions: read-out: DIZ
[27] = tested on: IGROV-1; experiment: Cytotoxicity against human IGROV1 cells at 10 uM after 48 hrs by coulter counter analysis; type: functional; conditions: IGROV-1, 48 h, read-out: GI
[28] = tested on: RXF 393; experiment: Cytotoxicity against human RXF393 cells at 10 uM after 48 hrs by coulter counter analysis; type: functional; conditions: RXF 393, 48 h, read-out: GI
[29] = tested on: SK-MEL-5; experiment: Cytotoxicity against human SK-MEL-5 cells at 10 uM after 48 hrs by coulter counter analysis; type: functional; conditions: SK-MEL-5, 48 h, read-out: GI
[30] = tested on: UO-31; experiment: Cytotoxicity against human UO31 cells at 10 uM after 48 hrs by coulter counter analysis; type: functional; conditions: UO-31, 48 h, read-out: GI
[31] = tested on: Escherichia coli; experiment: Antimicrobial activity against Escherichia coli at 200 ug after 24 hrs by agar disc diffusion method; type: functional; conditions: read-out: DIZ
[32] = tested on: OVCAR-4; experiment: Cytotoxicity against human OVCAR4 cells at 10 uM after 48 hrs by coulter counter analysis; type: functional; conditions: OVCAR-4, 48 h, read-out: GI
[33] = tested on: NCI-H522; experiment: Cytotoxicity against human NCI-H522 cells at 10 uM after 48 hrs by coulter counter analysis; type: functional; conditions: NCI-H522, 48 h, read-out: GI
[34] = tested on: Hs-578T; experiment: Cytotoxicity against human Hs578T cells at 10 uM after 48 hrs by coulter counter analysis; type: functional; conditions: read-out: GI
[35] = tested on: UACC-62; experiment: Cytotoxicity against human UACC62 cells at 10 uM after 48 hrs by coulter counter analysis; type: functional; conditions: UACC-62, 48 h, read-out: GI
[36] = Cytotoxicity against human EKVX cells at 10 uM after 48 hrs by coulter counter analysis; type: functional; conditions: read-out: GI
[37] = tested on: T47D; experiment: Cytotoxicity against human T47D cells at 10 uM after 48 hrs by coulter counter analysis; type: functional; conditions: read-out: GI
[38] = tested on: Bacillus subtilis; experiment: Antimicrobial activity against Bacillus subtilis after 24 hrs by micro-dilution susceptibility method; type: functional
Procedure, shortened: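 Broth microdilution in Müller-Hinton broth against S. aureus IFO 3060, B. subtilis IFO 3007, E. coli IFO 3301 and P. aeruginosa IFO 3448. These are the same standard strains used in the disc-diffusion primary screen. Compounds were solubilized in DMSO. MIC recorded as the minimal inhibitory concentration.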

In the case of `Cc1ccc2nc(Sc3cnc(N)s3)n(Cc3ccccc3)c(=O)c2c1`, the inhibition of growth at 10 µM [1] is reported as under 10%, the inhibition of growth at 10 µM [2] is reported as 17.3% and the inhibition of growth at 10 µM [3] is reported as 20.4%. It also gave an inhibition of growth at 10 µM [4] of under 10%, a zone of inhibition at 200 µg/disc [5] of 8 mm and an inhibition of growth at 10 µM [6] of 16.8%. The inhibition of growth at 10 µM [7] was 10.4%, the inhibition of growth at 10 µM [8] was 30.3% and the inhibition of growth at 10 µM [9] was 12.3%. The IC50 [10] was 1 µM, the inhibition of growth at 10 µM [11] was under 10% and the inhibition of growth at 10 µM [12] was under 10%. The inhibition of growth at 10 µM [13] was 15.2%, the inhibition of growth at 10 µM [14] was under 10% and the inhibition of growth at 10 µM [15] was under 10%. It also gave an inhibition of growth at 10 µM [16] of under 10%, an inhibition of growth at 10 µM [17] of under 10% and an inhibition of growth at 10 µM [18] of 22.6%. The inhibition of growth at 10 µM [19] was 10.8%, the inhibition of growth at 10 µM [20] was under 10% and the inhibition of growth at 10 µM [21] was under 10%. The inhibition of growth at 10 µM [22] was under 10%, the zone of inhibition at 200 µg/disc [23] was 8 mm and the inhibition of growth at 10 µM [24] was 19.9%. It also gave a zone of inhibition at 200 µg/disc [25] of 8 mm, a zone of inhibition at 200 µg/disc [26] of 8 mm and an inhibition of growth at 10 µM [27] of 21.8%. For the same compound, the inhibition of growth at 10 µM [28] was under 10%, the inhibition of growth at 10 µM [29] was under 10% and the inhibition of growth at 10 µM [30] was 29.4%. It also gave a zone of inhibition at 200 µg/disc [31] of 8 mm, an inhibition of growth at 10 µM [32] of under 10% and an inhibition of growth at 10 µM [33] of under 10%. It also gave an inhibition of growth at 10 µM [34] of under 10%, an inhibition of growth at 10 µM [35] of 12.2% and an inhibition of growth at 10 µM [36] of 25.9%. It also gave an inhibition of growth at 10 µM [37] of under 10%.

For `O=C(O)c1ccc([N+](=O)[O-])cc1Sc1nc2ccc(Cl)cc2c(=O)n1-c1ccccc1`, the zone of inhibition at 200 µg/disc [5] was 8 mm, the IC50 [10] was 10 µM and the MIC [38] was 4 µg/mL (≈ 8.81 µM). It also gave a zone of inhibition at 200 µg/disc [23] of 20 mm, a zone of inhibition at 200 µg/disc [25] of 8 mm and a zone of inhibition at 200 µg/disc [26] of 14 mm. It also gave a zone of inhibition at 200 µg/disc [31] of 8 mm.

`CCOC(=O)c1nc(N)sc1Sc1nc2cc(OC)c(OC)cc2c(=O)n1-c1ccccc1` showed a zone of inhibition at 200 µg/disc [5] of 8 mm, an IC50 [10] of 0.3 µM and a zone of inhibition at 200 µg/disc [23] of 8 mm. The zone of inhibition at 200 µg/disc [25] was 8 mm, the zone of inhibition at 200 µg/disc [26] was 8 mm and the zone of inhibition at 200 µg/disc [31] was 8 mm.

In the case of `CCOC(=O)c1nc(N)sc1Sc1nc2ccc(Cl)cc2c(=O)n1-c1ccccc1`, the zone of inhibition at 200 µg/disc [5] is reported as 8 mm, the IC50 [10] is reported as 3 µM and the zone of inhibition at 200 µg/disc [23] is reported as 8 mm. The zone of inhibition at 200 µg/disc [25] was 8 mm, the zone of inhibition at 200 µg/disc [26] was 8 mm and the zone of inhibition at 200 µg/disc [31] was 8 mm.

For `CCOC(=O)c1nc(N)sc1Sc1nc2cc(OC)c(OC)cc2c(=O)n1Cc1ccccc1`, the zone of inhibition at 200 µg/disc [5] was 8 mm, the IC50 [10] was 2 µM and the zone of inhibition at 200 µg/disc [23] was 20 mm. The zone of inhibition at 200 µg/disc [25] was 8 mm, the zone of inhibition at 200 µg/disc [26] was 18 mm and the zone of inhibition at 200 µg/disc [31] was 8 mm.
